Legend:
Assay type in all cases: functional
Jurkat [1] = assay: Anticancer activity against human Jurkat cells assessed as viable cells at 10^-5 M after 24 hrs by XTT assay relative to control; conditions: read-out: Activity
Outline: (§1)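 DLD-1, HepG2 and Jurkat cells were grown in low-glucose DMEM with 10% FBS, 1% L-glutamine, 100 IU/mL penicillin and streptomycin at 37 °C under 5% CO2. They were seeded at 10 × 10^4 cells/well and treated with a 10-fold dilution series from 10^-4 to 10^-8 M for 24 or 48 h. XTT was then added, absorbance read at 450 nm after 4 h, and viability expressed as % of untreated control (set to 100%).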

HepG2 [2] = assay: Anticancer activity against human HepG2 cells assessed as viable cells at 10^-4 M after 24 hrs by XTT assay relative to control; conditions: HepG2, 24 h, read-out: Activity; outline: as §1
HepG2 [3] = assay: Anticancer activity against human HepG2 cells assessed as viable cells at 10^-4 M after 48 hrs by XTT assay relative to control; conditions: HepG2, 48 h, read-out: Activity; outline: as §1
DLD-1 [4] = assay: Anticancer activity against human DLD1 cells assessed as viable cells at 10^-4 M after 24 hrs by XTT assay relative to control; conditions: DLD-1, 24 h, read-out: Activity; outline: as §1
HepG2 [5] = assay: Anticancer activity against human HepG2 cells assessed as viable cells at 10^-5 M after 48 hrs by XTT assay relative to control; conditions: HepG2, 48 h, read-out: Activity; outline: as §1
Jurkat [6] = assay: Anticancer activity against human Jurkat cells assessed as viable cells at 10^-5 M after 48 hrs by XTT assay relative to control; conditions: read-out: Activity; outline: as §1
Jurkat [7] = assay: Anticancer activity against human Jurkat cells assessed as viable cells at 10^-4 M after 48 hrs by XTT assay relative to control; conditions: read-out: Activity; outline: as §1
DLD-1 [8] = assay: Anticancer activity against human DLD1 cells assessed as viable cells at 10^-5 M after 48 hrs by XTT assay relative to control; conditions: DLD-1, 48 h, read-out: Activity; outline: as §1
HepG2 [9] = assay: Anticancer activity against human HepG2 cells assessed as viable cells at 10^-5 M after 24 hrs by XTT assay relative to control; conditions: HepG2, 24 h, read-out: Activity; outline: as §1
Jurkat [10] = assay: Anticancer activity against human Jurkat cells assessed as viable cells at 10^-4 M after 24 hrs by XTT assay relative to control; conditions: read-out: Activity; outline: as §1
DLD-1 [11] = assay: Anticancer activity against human DLD1 cells assessed as viable cells at 10^-5 M after 24 hrs by XTT assay relative to control; conditions: DLD-1, 24 h, read-out: Activity; outline: as §1
DLD-1 [12] = assay: Anticancer activity against human DLD1 cells assessed as viable cells at 10^-4 M after 48 hrs by XTT assay relative to control; conditions: DLD-1, 48 h, read-out: Activity; outline: as §1

| SMILES | viability at 10 µM (Jurkat [1]) [%] | viability at 100 µM (HepG2 [2]) [%] | viability at 100 µM (HepG2 [3]) [%] | viability at 100 µM (DLD-1 [4]) [%] | viability at 10 µM (HepG2 [5]) [%] | viability at 10 µM (Jurkat [6]) [%] | viability at 100 µM (Jurkat [7]) [%] | viability at 10 µM (DLD-1 [8]) [%] | viability at 10 µM (HepG2 [9]) [%] | viability at 100 µM (Jurkat [10]) [%] | viability at 10 µM (DLD-1 [11]) [%] | viability at 100 µM (DLD-1 [12]) [%] |
| --- | --- | --- | --- | --- | --- | --- | --- | --- | --- | --- | --- | --- |
| O=C(NC(=S)Nc1ccc(Br)cc1)c1nn(-c2ccccc2)c(-c2ccccc2)c1C(=O)c1ccccc1 | 100 | 55.2 | 27.2 | 65.2 | 27.8 | 87.5 | 40.1 | 62.5 | 51.5 | 78.1 | 78.1 | 50.1 |
| Cc1ccccc1NC(=S)NC(=O)c1nn(-c2ccccc2)c(-c2ccccc2)c1C(=O)c1ccccc1 | 100 | 29.1 | 20.8 | 55.3 | 22.8 | 51.2 | 76.6 | 45.6 | 33.3 | 100 | 63.2 | 41.3 |
| O=C(NC(=S)Nc1ccc(F)cc1)c1nn(-c2ccccc2)c(-c2ccccc2)c1C(=O)c1ccccc1 | 100 | 50.1 | 23.6 | 62.5 | 30.1 | 47.8 | 67.6 | 60.2 | 54.2 | 100 | 75.1 | 51.5 |
| O=C(NC(=S)Nc1ccccc1)c1nn(-c2ccccc2)c(-c2ccccc2)c1C(=O)c1ccccc1 | 30 | 38.2 | 21.8 | 71.3 | 23.7 | 67.6 | 6 | 55.4 | 42.1 | 23.3 | 75.5 | 60.6 |
| O=C(NC(=S)Nc1cccc2ccccc12)c1nn(-c2ccccc2)c(-c2ccccc2)c1C(=O)c1ccccc1 | 46 | 78.7 | 49.9 | 74.2 | 51.2 | 14.5 | 8.24 | 75.5 | 85.5 | 36.4 | 82.2 | 70.6 |
| O=C(NC(=S)NCc1ccccc1)c1nn(-c2ccccc2)c(-c2ccccc2)c1C(=O)c1ccccc1 | 34.7 | 49.2 | 39.8 | 64.2 | 40.6 | 23.1 | 17.9 | 65.5 | 56.4 | 36.6 | 75.2 | 55.9 |
| O=C(NC(=S)Nc1ncccn1)c1nn(-c2ccccc2)c(-c2ccccc2)c1C(=O)c1ccccc1 | 100 | 44.3 | 28.8 | 80.4 | 31.2 | 28 | 23.4 | 81.4 | 51.1 | 86.2 | 88.5 | 75.5 |
| NC(=O)c1ccc(NC(=S)NC(=O)c2nn(-c3ccccc3)c(-c3ccccc3)c2C(=O)c2ccccc2)cc1 | 100 | 38.1 | 22.9 | 100 | 27.3 | 66.3 | 39.2 | 95.2 | 44.2 | 100 | 100 | 96.6 |
| COc1ccc(NC(=S)NC(=O)c2nn(-c3ccccc3)c(-c3ccccc3)c2C(=O)c2ccccc2)cc1 | 37.8 | 36.5 | 22.6 | 71.2 | 27.9 | 87.5 | 8.98 | 68.2 | 42 | 31.1 | 80.5 | 62.1 |
| O=C(NC(=S)Nc1ccc(Cl)cc1)c1nn(-c2ccccc2)c(-c2ccccc2)c1C(=O)c1ccccc1 | 56.3 | 49.5 | 24.8 | 60.5 | 24.9 | 90 | 24.2 | 55.2 | 53.7 | 57.3 | 73.3 | 49.2 |
| Cc1ccc(NC(=S)NC(=O)c2nn(-c3ccccc3)c(-c3ccccc3)c2C(=O)c2ccccc2)cc1 | 50.3 | 49.2 | 25.9 | 57.1 | 27.7 | 14.2 | 12.5 | 48.5 | 51.6 | 30 | 65.1 | 40.2 |

— ChEMBL document CHEMBL2390889, “Synthesis and anticancer activity of acyl thioureas bearing pyrazole moiety” (2013)
